Test results as given in ChEMBL document CHEMBL1145814, “Antiretroviral activity of semisynthetic derivatives of glycopeptide antibiotics” (J Med Chem, 2003).
In brackets after ≈: the same amount, converted by molar mass. Several values for one entry are separate records, joined by “and”; a condition that tells them apart may be missing. Equal values may be shown once.

What was measured:
[1] = system: MOLT-4; assay: Inhibitory concentration of compound against proliferation of human T-lymphocytic cells MOLT-4/C8 was determined; format: functional, cell-based
In short: (§1)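 (5–7.5) × 10^4 cells per well were incubated with test compound at 37 °C in a humidified CO2 atmosphere. L1210 murine leukemia cells grew for 48 h, and CEM and Molt4/clone 8 human lymphocytes grew for 72 h. Cells were then counted with a Coulter counter. IC50 is the concentration inhibiting proliferation by 50%.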

[2] = system: Human immunodeficiency virus 2; assay: Concentration required to protect human T-lymphocytic cells against the cytopathogenicity of HIV-2; format: functional, organism-based
[3] = system: Human immunodeficiency virus 1; assay: Effective concentration of compound required to protect human T-lymphocytic cells against the cytopathogenicity of HIV-1; format: functional, organism-based
[4] = system: CCRF-CEM; assay: Inhibitory concentration against proliferation of human T-lymphocytic (CEM) cells; format: functional, cell-based; in short: as §1
[5] = species: Mus musculus; assay: Minimal inhibitory concentration required to cause a microscopic detectable alteration of C3H/3T3 embryo murine fibroblast cell morphology; format: functional
In short: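 Uninfected C3H/3T3 murine embryo fibroblast cultures were exposed to test compound and checked microscopically for changes in cell morphology. The MIC is the concentration causing a microscopically detectable alteration of morphology.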

[6] = species: Mus musculus; assay: Effective concentration of compound required to protect C3H/3T3 embryo murine fibroblasts against the MSV induced transformation; format: functional, organism-based; conditions: Mus musculus, C3H/3T3
In short: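 Monolayer murine embryo fibroblast C3H/3T3 cultures were infected with Moloney murine sarcoma virus at 75 focus-forming units and cultured with test compound. Transformation was examined microscopically on day 6 postinfection. EC50 is the concentration protecting cells against MSV-induced transformation by 50%.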

[7] = system: L1210; assay: Inhibitory concentration of compound against proliferation of murine lukemia cells L1210 was determined; format: functional, cell-based; conditions: Mus musculus; in short: as §1

## CN[C@@H](CC(C)C)C(=O)NC1C(=O)N[C@@H](CC(N)=O)C(=O)NC2C(=O)NC3C(=O)NC(C(=O)N[C@@H](C(=O)O)c4cc(O)cc(O)c4-c4cc3ccc4O)C(O)c3ccc(cc3)Oc3cc2cc(c3O)Oc2ccc(cc2Cl)C1O (stereo not given in full)
[1]
  IC50: > 500 µM
[2]; Human immunodeficiency virus 2
  EC50: > 250 µM
[3]; Human immunodeficiency virus 1
  EC50: 50 µM
[4]; Homo sapiens, CCRF-CEM
  IC50: > 500 µM
[5]
  MIC: > 100 µM
[6]
  EC50: > 100 µM
[7]
  IC50: > 500 µM

## O=C(NC1C(=O)NC2Cc3ccc(c(Cl)c3)Oc3cc4cc(c3O)Oc3ccc(cc3Cl)C(O)C3NC(=O)C(NC(=O)C4NC(=O)C(NC2=O)c2cc(O)cc(c2)Oc2cc1ccc2O)c1ccc(O)c(c1)-c1c(O)cc(O)cc1[C@H](C(=O)O)NC3=O)OC12CC3CC(CC(C3)C1)C2 (stereo not given in full)
[1]
  IC50: 25 µM
[2]; Human immunodeficiency virus 2
  EC50: 6 µM
[3]; Human immunodeficiency virus 1
  EC50: 13 µM
[4]; Homo sapiens, CCRF-CEM
  IC50: 104 µM
[5]
  MIC: > 20 µM
[6]
  EC50: 9.8 µM
[7]
  IC50: 22 µM

## CNC(=O)[C@@H]1NC(=O)C2NC(=O)C(NC(=O)C3NC(=O)C4NC(=O)C(NC(=O)C(N)c5ccc(O)c(c5)Oc5cc(O)cc4c5)C(O)c4ccc(c(Cl)c4)Oc4cc3cc(c4O[C@@H]3O[C@@H](CO)[C@@H](O)[C@H](O)[C@@H]3NC(=O)CCCCCCC(C)C)Oc3ccc(cc3Cl)C2O[C@@H]2O[C@@H](CO)[C@@H](O)[C@H](O)[C@@H]2NC(C)=O)c2ccc(O)c(c2)-c2c(O[C@H]3O[C@H](CO)[C@@H](O)[C@@H](O)[C@@H]3O)cc(O)cc21 (stereo not given in full)
[1]
  IC50: > 500 µM
[2]; Human immunodeficiency virus 2
  EC50: 190 µM
[3]; Human immunodeficiency virus 1
  EC50: 80 µM
[4]; Homo sapiens, CCRF-CEM
  IC50: > 500 µM
[5]
  MIC: > 100 µM
[6]
  EC50: 75 µM
[7]
  IC50: > 500 µM

## CNC1C(=O)NC2Cc3ccc(cc3)Oc3cc4cc(c3OC3OC(C(=O)O)C(O)C(O)C3N)Oc3ccc(cc3Cl)C(O)C3NC(=O)C(NC(=O)C4NC(=O)C(NC2=O)c2cc(cc(O)c2Cl)Oc2cc1ccc2O)c1ccc(O)c(c1)-c1c(O)cc(O)cc1[C@H](C(=O)O)NC3=O (stereo not given in full)
[1]
  IC50: > 500 µM
[2]; Human immunodeficiency virus 2
  EC50: > 250 µM
[3]; Human immunodeficiency virus 1
  EC50: 115 µM
[4]; Homo sapiens, CCRF-CEM
  IC50: > 500 µM
[5]
  MIC: > 100 µM
[6]
  EC50: > 100 µM
[7]
  IC50: > 500 µM

## NCCCCCCCCCCNC(=O)[C@@H]1NC(=O)C2NC(=O)C(NC(=O)C3NC(=O)C4NC(=O)C(Cc5ccc(c(Cl)c5)Oc5cc3cc(c5O)Oc3ccc(cc3Cl)C2O)NC(=O)C(N)c2ccc(O)c(c2)Oc2cc(O)cc4c2)c2ccc(O)c(c2)-c2c(O)cc(O)cc21 (stereo not given in full)
[1]
  IC50: 225 µM
[2]; Human immunodeficiency virus 2
  EC50: 12 µM
[3]; Human immunodeficiency virus 1
  EC50: 6.5 µM
[4]; Homo sapiens, CCRF-CEM
  IC50: 402 µM
[5]
  MIC: 20 µM (≈ 27.1 µg/mL)
[6]
  EC50: > 4 µM
[7]
  IC50: 500 µM

## CCCCc1ccc(CN2CCN(Cc3c(O)cc4c(c3O)-c3cc(ccc3O)C3NC(=O)C5NC(=O)C6NC(=O)C(Cc7ccc(cc7)Oc7cc5cc(c7OC5OC(C(=O)O)C(O)C(O)C5N)Oc5ccc(cc5Cl)C(O)C(NC3=O)C(=O)N[C@H]4C(=O)O)NC(=O)C(NC)c3ccc(O)c(c3)Oc3cc(O)c(Cl)c6c3)CC2)cc1 (stereo not given in full)
[1]
  IC50: > 50 µM
[2]; Human immunodeficiency virus 2
  EC50: > 50 µM
[3]; Human immunodeficiency virus 1
  EC50: 20 µM
[4]; Homo sapiens, CCRF-CEM
  IC50: 106 µM
[5]
  MIC: 100 µM (≈ 163 µg/mL)
[6]
  EC50: 6.9 µM
[7]
  IC50: 20 µM

## CN(Cc1ccc(Cl)cc1)Cc1c(O)cc2c(c1O)-c1cc(ccc1O)C1NC(=O)C3NC(=O)C4NC(=O)C(Cc5ccc(c(Cl)c5)Oc5cc3cc(c5O)Oc3ccc(cc3Cl)C(O)C(NC1=O)C(=O)N[C@H]2C(=O)O)NC(=O)C(N)c1ccc(O)c(c1)Oc1cc(O)cc4c1 (stereo not given in full)
[1]
  IC50: > 100 µM
[2]; Human immunodeficiency virus 2
  EC50: 20 µM
[3]; Human immunodeficiency virus 1
  EC50: 17 µM
[4]; Homo sapiens, CCRF-CEM
  IC50: > 100 µM
[5]
  MIC: > 100 µM
[6]
  EC50: 11 µM
[7]
  IC50: > 100 µM

## CNC(=O)[C@@H]1NC(=O)C2NC(=O)C(NC(=O)C3NC(=O)C(CC(N)=O)NC(=O)C(N)C(O)c4ccc(c(Cl)c4)Oc4cc3cc(c4O)Oc3ccc(cc3)C2O)c2ccc(O)c(c2)-c2c1cc(O)c(CNC1C3CC4CC(C3)CC1C4)c2O (stereo not given in full)
[1]
  IC50: > 250 µM
[2]; Human immunodeficiency virus 2
  EC50: 20 µM
[3]; Human immunodeficiency virus 1
  EC50: 13 µM
[4]; Homo sapiens, CCRF-CEM
  IC50: > 250 µM
[5]
  MIC: > 100 µM
[6]
  EC50: 14 µM
[7]
  IC50: > 250 µM

## NC1C(=O)NC2Cc3ccc(c(Cl)c3)Oc3cc4cc(c3O)Oc3ccc(cc3Cl)C(O)C3NC(=O)C(NC(=O)C4NC(=O)C(NC2=O)c2cc(O)cc(c2)Oc2cc1ccc2O)c1ccc(O)c(c1)-c1c(O)cc(O)cc1[C@H](C(=O)NC1C2CC4CC(C2)CC1C4)NC3=O (stereo not given in full)
[1]
  IC50: 26 µM
[2]; Human immunodeficiency virus 2
  EC50: 6 µM
[3]; Human immunodeficiency virus 1
  EC50: 7 µM
[4]; Homo sapiens, CCRF-CEM
  IC50: 123 µM
[5]
  MIC: > 100 µM
[6]
  EC50: 2.1 µM
[7]
  IC50: 30 µM

## O=C1NC2C(=O)NC3C(=O)NC4C(=O)NC(C(=O)N[C@@H](C(=O)O)c5cc(O)cc(O)c5-c5cc4ccc5O)C(O)c4ccc(c(Cl)c4)Oc4cc3cc(c4O)Oc3ccc(cc3Cl)CC1NC(=O)C(NC(=O)C13CC4CC(CC(C4)C1)C3)c1ccc(O)c(c1)Oc1cc(O)cc2c1 (stereo not given in full)
[1]
  IC50: 39 µM
[2]; Human immunodeficiency virus 2
  EC50: 4 µM
[3]; Human immunodeficiency virus 1
  EC50: 10 µM
[4]; Homo sapiens, CCRF-CEM
  IC50: 83 µM
[5]
  MIC: 100 µM (≈ 136 µg/mL)
[6]
  EC50: 11 µM
[7]
  IC50: 33 µM

## CNC(=O)[C@@H]1NC(=O)C2NC(=O)C(NC(=O)C3NC(=O)C4NC(=O)C(Cc5ccc(c(Cl)c5)Oc5cc3cc(c5O)Oc3ccc(cc3Cl)C2O)NC(=O)C(N)c2ccc(O)c(c2)Oc2cc(O)cc4c2)c2ccc(O)c(c2)-c2c(O)cc(O)cc21 (stereo not given in full)
[1]
  IC50: > 500 µM
[2]; Human immunodeficiency virus 2
  EC50: 17 µM
[3]; Human immunodeficiency virus 1
  EC50: 15 µM
[4]; Homo sapiens, CCRF-CEM
  IC50: > 500 µM
[5]
  MIC: > 100 µM
[6]
  EC50: > 20 µM
[7]
  IC50: > 500 µM

## COC(=O)[C@@H]1NC(=O)C2NC(=O)C(NC(=O)C(N)c3cc(Oc4ccc(CC(NC(=O)OCc5ccccc5)C(=O)O)cc4Cl)c(O)c(c3)Oc3ccc(cc3Cl)C2O)c2ccc(O)c(c2)-c2c1cc(O)c(CNC1C3CC4CC(C3)CC1C4)c2O (stereo not given in full)
[1]
  IC50: > 250 µM
[2]; Human immunodeficiency virus 2
  EC50: 37 µM
[3]; Human immunodeficiency virus 1
  EC50: 17 µM
[4]; Homo sapiens, CCRF-CEM
  IC50: > 250 µM
[5]
  MIC: > 100 µM
[6]
  EC50: 39 µM
[7]
  IC50: 181 µM

## CCCCc1ccc(CNC2C(Oc3c4cc5cc3Oc3ccc(cc3Cl)C(O)C3NC(=O)C(NC(=O)C5NC(=O)C5NC(=O)C(Cc6ccc(cc6)O4)NC(=O)C(NC)c4ccc(O)c(c4)Oc4cc(O)c(Cl)c5c4)c4ccc(O)c(c4)-c4c(cc(O)c(CN5CCN(Cc6ccc(-c7ccccc7)cc6)CC5)c4O)[C@H](C(=O)NCCCN(C)C)NC3=O)OC(C(=O)NCCCN(C)C)C(O)C2O)cc1 (stereo not given in full)
[1]
  IC50: 35 µM
[2]; Human immunodeficiency virus 2
  EC50: 20 µM
[3]; Human immunodeficiency virus 1
  EC50: 3.5 µM
[4]; Homo sapiens, CCRF-CEM
  IC50: 212 µM
[5]
  MIC: 20 µM (≈ 39.3 µg/mL)
[6]
  EC50: > 4 µM
[7]
  IC50: 25 µM

## NC1Cc2ccc(c(Cl)c2)Oc2cc3cc(c2O)Oc2ccc(cc2Cl)C(O)C2NC(=O)C(NC(=O)C3NC(=O)C(c3cc(O)cc(Oc4cc(C5NC(=S)N(c6ccccc6)C5=O)ccc4O)c3)NC1=O)c1ccc(O)c(c1)-c1c(cc(O)c(CNC3C4CC5CC(C4)CC3C5)c1O)[C@H](C(=O)O)NC2=O (stereo not given in full)
[1]
  IC50: > 250 µM
[2]; Human immunodeficiency virus 2
  EC50: 17 µM
[3]; Human immunodeficiency virus 1
  EC50: 13 µM
[4]; Homo sapiens, CCRF-CEM
  IC50: 242 µM
[5]
  MIC: > 100 µM
[6]
  EC50: 2.9 µM
[7]
  IC50: 73 µM

## CN(C)CCCNC(=O)[C@@H]1NC(=O)C2NC(=O)C(NC(=O)C3NC(=O)C4NC(=O)C(Cc5ccc(c(Cl)c5)Oc5cc3cc(c5O)Oc3ccc(cc3Cl)C2O)NC(=O)C(N)c2ccc(O)c(c2)Oc2cc(O)cc4c2)c2ccc(O)c(c2)-c2c1cc(O)c(CNC1C3CC4CC(C3)CC1C4)c2O (stereo not given in full)
[1]
  IC50: > 500 µM
[2]
  EC50: 8 µM and 22 µM
[3]
  EC50: 4 µM
[3]; Human immunodeficiency virus 1
  EC50: 2.5 µM
[4]; Homo sapiens, CCRF-CEM
  IC50: > 500 µM
[4]; ccrf-cem
  IC50: > 250 µM
[5]
  MIC: 20 µM (≈ 28.9 µg/mL)
[6]
  EC50: 12 µM
[7]
  IC50: > 500 µM

## CCCCc1ccc(CN2CCN(Cc3c(O)cc4c(c3O)-c3cc(ccc3O)C3NC(=O)C5NC(=O)C6NC(=O)C(Cc7ccc(c(Cl)c7)Oc7cc5cc(c7O)Oc5ccc(cc5Cl)C(O)C(NC3=O)C(=O)N[C@H]4C(=O)NC)NC(=O)C(N)c3ccc(O)c(c3)Oc3cc(O)cc6c3)CC2)cc1 (stereo not given in full)
[1]
  IC50: > 500 µM
[2]
  EC50: 3 µM and 6.3 µM
[3]
  EC50: 1.7 µM and 3.5 µM
[4]; Homo sapiens, CCRF-CEM
  IC50: > 500 µM
[4]; ccrf-cem
  IC50: > 250 µM
[5]
  MIC: > 20 µM
[6]
  EC50: 3.6 µM
[7]
  IC50: 61 µM
